This data set can be described thus: Toxicity liver stage against HepG2, at 10uM. Format: cell-based. More on the design: test concentration 10 uM, cell line HepG2-A16-CD81EGFP. The conditions noted are these: human, HepG2-A16-CD81EGFP cells; read-out: INHIBITION
The method, boiled down: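 Uninfected HepG2-A16-CD81EGFP cells, 3 × 10^3 per well, 1536-well, plated on prespotted compound at 10 μM final, parasite-free screening media added to match infected plates; puromycin 10 μM positive, DMSO 0.5% negative; run in parallel with 48 h PbLuc assay at 37 °C, 5% CO2; viability by CellTiter-Glo luminescence, normalized to controls.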
With `Cc1ccc(C)n1-c1ccc(C(=O)NCCNc2ncccn2)cc1`, the cytotoxicity at 10 µM is -1.25%.

Take `Cn1ccnc1CN1CCCN(C(=O)c2ccc3cc[nH]c3c2)CC1`: the cytotoxicity at 10 µM is -6.44%.

In the case of `Cn1cc(C2CCCN2C(=O)c2cnc(-c3ccccn3)s2)cn1` (stereo unspecified), the cytotoxicity at 10 µM is -8.1%.

As for `Cc1cc(N2CCCN(C(C(=O)O)c3cccc(C)c3F)CC2)ccn1` (stereo unspecified), the cytotoxicity at 10 µM is -2.11%.

For the molecule `CC1(C(=O)NCc2cc(F)cc(F)c2)CCOCC1`, the cytotoxicity at 10 µM came to 4.32%.

`CCOC(=O)C1CCN(C(=O)CN2CCCC2c2ccccc2C)CC1` (stereo unspecified): the cytotoxicity at 10 µM was found to be 7.97%.

Turning to `CN(C)CC(=O)N1CCc2sc(C(=O)N3CCOCC3)cc21`, the cytotoxicity at 10 µM is -99.4%.

On to `COC(=O)c1cc2c(OC)c(OC)c(OC)cc2[nH]1`, for which the cytotoxicity at 10 µM is -0.555%.

Regarding `COCCC1(C(=O)O)CCCN(C(=O)c2cnc3c(c2)CCCC3)C1` (stereo unspecified), the cytotoxicity at 10 µM was -44.5%.

With `CCn1nc(C)c2nnn(CC(=O)Nc3cccc(F)c3)c(=O)c21`, the cytotoxicity at 10 µM turned out to be 8.44%.

In the case of `Cc1cnc(Cn2cc(-c3cccc(C(C)N(C)C)c3)nn2)cn1` (stereo unspecified), the cytotoxicity at 10 µM was -0.807%.

For `CN(C)S(=O)(=O)N1C[C@H]2CCC[C@@]2(COCC2CCOCC2)C1`, the cytotoxicity at 10 µM worked out at 7.45%.

For `CCC(NCc1ccccc1)c1ccccc1OCC(=O)NC` (stereo unspecified), the cytotoxicity at 10 µM stood at 16.2%.

Turning to `O=C(Cc1ccccn1)N1CCc2nc(-c3cnccn3)nc(O)c2C1`, the cytotoxicity at 10 µM was found to be 2.83%.

Consider `COCc1nc(C(=O)N2CCCC(n3ccnc3C(C)C)C2)cs1` (stereo unspecified), for which the cytotoxicity at 10 µM was -30.8%.

Take `O=C(CC1CN(Cc2ccccc2)CCO1)Nc1ccsc1` (stereo unspecified): the cytotoxicity at 10 µM is -16.4%.

With `CN(C)CC1(O)CCCN(C(=O)c2ccccc2-n2cncn2)C1` (stereo unspecified), the cytotoxicity at 10 µM came to 2.11%.

In the case of `CN(C(=O)c1cccnc1)C1CCCN(CCc2ccccc2)C1` (stereo unspecified), the cytotoxicity at 10 µM is -3.59%.

`Cc1ccc(S(=O)(=O)NCc2cccc(C(=O)N3CCCC3)c2)cc1F`: the cytotoxicity at 10 µM is -14.5%.

On to `Cc1nn(C)c(C)c1C1CCCN1CCCC#N` (stereo unspecified), for which the cytotoxicity at 10 µM was -0.699%.

For `Cc1nc(CC(=O)N(C)C2CCCN(CCc3ccccc3)C2)cs1` (stereo unspecified), the cytotoxicity at 10 µM turned out to be 3.13%.

Regarding `CNC(=O)N1C[C@@H]2C[C@H](C(=O)NCc3cccnc3)[C@H](C1)O2`, the cytotoxicity at 10 µM amounted to 6.43%.

Turning to `CCn1nc(C)c(C(C)NC(=O)c2cnc(N(C)C)nc2C)c1C` (stereo unspecified), the cytotoxicity at 10 µM was found to be 5.19%.

For `COc1ccc(CCNC(=O)C2CCCOC2)c(Cl)c1` (stereo unspecified), the cytotoxicity at 10 µM turned out to be 0.0357%.

In the case of `O=C(N1CCOCC1)N1CCOC[C@H](Oc2ccc(C(F)(F)F)cc2)C1`, the cytotoxicity at 10 µM worked out at 1.27%.

On to `CC(NC(=O)NCCn1ccnc1)c1ccc2c(c1)OCCCO2` (stereo unspecified), for which the cytotoxicity at 10 µM is -7.27%.

For the molecule `Cc1ccc(CN2CCC(O)(Cn3ccc4ncccc43)CC2)o1`, the cytotoxicity at 10 µM was -31.2%.

`CC(C)(O)CCc1cccc(C(=O)NCc2nccs2)c1`: the cytotoxicity at 10 µM was -50.7%.

On to `COCC(=O)N1CCOC(c2ccc(N(C)C)cn2)C1` (stereo unspecified), for which the cytotoxicity at 10 µM is -13.1%.

For the molecule `O=C(NCCS(=O)(=O)N1CCN(c2ncccn2)CC1)C1CC1`, the cytotoxicity at 10 µM was -4.15%.

On to `CC(CS(C)(=O)=O)N(C(=O)Nc1ccc(F)cc1F)C1CC1` (stereo unspecified), for which the cytotoxicity at 10 µM came to 4.08%.

Take `CC(=O)NCCNC(=O)c1cc(Br)c2c(c1)OCCO2`: the cytotoxicity at 10 µM is -1.54%.

Take `CN1C[C@@H](C(=O)N(C)C)[C@@]2(CCc3ccccc3C(=O)N2)C1`: the cytotoxicity at 10 µM was 1.2%.

For the molecule `O=c1ccc2c([nH]1)CCC(NCc1ccc3c(c1)OCO3)C2` (stereo unspecified), the cytotoxicity at 10 µM came to 6.69%.

As for `Cc1nc(Nc2nccs2)cc(C2CN(C(C)C)C2)n1`, the cytotoxicity at 10 µM was -5.42%.

In the case of `Cc1nonc1C1CCCN1C(=O)c1cc2n(n1)CCCN(C(C)C)C2` (stereo unspecified), the cytotoxicity at 10 µM is -10%.

With `Cc1cnn(C2CCCN(C(=O)c3cc(-c4ccco4)[nH]n3)C2)c1` (stereo unspecified), the cytotoxicity at 10 µM was -9.48%.

On to `CC(C)n1ccnc1C1CCN(Cc2ccc(C(F)(F)F)c(F)c2)CC1`, for which the cytotoxicity at 10 µM is -7.43%.

In the case of `O=C(NCCO)NCC(c1ccccc1)N1CCc2sccc2C1` (stereo unspecified), the cytotoxicity at 10 µM was found to be 1.96%.

Take `O=C(CCn1ccnn1)N1CCCC(n2cncn2)C1` (stereo unspecified): the cytotoxicity at 10 µM was -1.26%.

As for `O=C(CN(CC(O)c1ccc(F)cc1)C1CC1)Nc1cccnc1` (stereo unspecified), the cytotoxicity at 10 µM was -4.19%.

For the molecule `Cc1noc(C2CCN(C(=O)CCc3ccccn3)CC2)n1`, the cytotoxicity at 10 µM was -3.25%.

With `Cc1csc(CNc2cccc(OCCN3CCCC3)c2)n1`, the cytotoxicity at 10 µM was -4.49%.

For the molecule `CC1(C)Cc2cc(-c3cncn3CCNC3CCS(=O)(=O)C3)ccc2O1` (stereo unspecified), the cytotoxicity at 10 µM is 2.95%.

As to `CNc1oc(-c2cc(S(=O)(=O)N3CCCC3)c(C)o2)nc1C#N`, the cytotoxicity at 10 µM was 5.08%.

Regarding `Cc1ccc(S(C)(=O)=O)cc1C(=O)N1CCCC(n2cncn2)C1` (stereo unspecified), the cytotoxicity at 10 µM is -8.21%.

As to `CN(C(=O)CN1CCC(c2cc3ccccc3[nH]2)CC1)C(C)(C)C#N`, the cytotoxicity at 10 µM came out at 6.24%.

Take `COCCn1cnnc1C1CCCN(c2cnccn2)C1` (stereo unspecified): the cytotoxicity at 10 µM is -2.22%.

Consider `CCCC(NC(=O)c1cncc(C)c1)c1nnn[nH]1` (stereo unspecified), for which the cytotoxicity at 10 µM was -15.5%.

In the case of `O=C(NCCc1nncn1C1CC1)C1(c2ccccc2)CCC1`, the cytotoxicity at 10 µM was 5.36%.

Consider `CC1c2ncc(Cn3cncn3)n2CCN1C(=O)c1cscn1` (stereo unspecified), for which the cytotoxicity at 10 µM was -17.5%.

With `CC(C)Cc1cc(CC2(NCc3ccco3)COC2)no1`, the cytotoxicity at 10 µM came out at 6.25%.

As to `COCCC(=O)N1CCC(c2ncncc2-c2ccnc(N)c2)C1` (stereo unspecified), the cytotoxicity at 10 µM is -2.68%.

Take `N#CC1(C(=O)N2CCN(Cc3cscn3)CC2)CCCC1`: the cytotoxicity at 10 µM was -8.08%.

`CC(C)n1cc(CN2CCCN(C(=O)c3ccco3)CC2)cn1`: the cytotoxicity at 10 µM is -2.27%.

For `O=C(c1n[nH]c(=O)c2ccccc12)N1CCCCC1c1ccn[nH]1` (stereo unspecified), the cytotoxicity at 10 µM is -0.285%.

Consider `CC(=O)N1CCC(c2cccc(-c3cccc(C(=O)O)c3)n2)CC1`, for which the cytotoxicity at 10 µM is -0.0353%.

For `Cc1cc(C)c(CNC(=O)N(C)Cc2sccc2C)c(=O)[nH]1`, the cytotoxicity at 10 µM is -1.77%.

For `CC(C)(C)CC(=O)NS(=O)(=O)c1ccc(F)cc1C(F)(F)F`, the cytotoxicity at 10 µM is -4.3%.

For the molecule `O=C(O)c1ccc2c(c1)C1(CCCCC1)CN2C(=O)c1cccc(F)c1`, the cytotoxicity at 10 µM came to 2.49%.

On to `c1csc(CN2CCCC3(COCCN(Cc4c[nH]nn4)C3)C2)c1` (stereo unspecified), for which the cytotoxicity at 10 µM was found to be 5.1%.

Take `COc1cccc(-c2n[nH]cc2CNC2CCC(O)CC2)c1` (stereo unspecified): the cytotoxicity at 10 µM is -0.874%.

For the molecule `CCN(CC)Cc1cc(=O)n2c(n1)CN(S(=O)(=O)C1CC1)CCC2`, the cytotoxicity at 10 µM was found to be 6.95%.

For `O=S(=O)(C1CC1)N1CCC2(CCCN(c3ncc(F)cn3)C2)C1` (stereo unspecified), the cytotoxicity at 10 µM turned out to be 11.5%.

As for `CC(C(=O)NCc1ccc2c(c1)OCCO2)n1cncn1` (stereo unspecified), the cytotoxicity at 10 µM is -141%.

Consider `CCc1ncc(CN2CCC(CCc3ccccc3)CC2)cn1`, for which the cytotoxicity at 10 µM was -175%.

For the molecule `CCN(CC)C(=O)C1CCN(c2ccc(Cl)cc2C#N)CC1`, the cytotoxicity at 10 µM is 12.2%.

As for `CCNC(=O)[C@@H]1CCCN1[C@@H](C(=O)NC)C1CC1`, the cytotoxicity at 10 µM was -2.39%.

`CCc1nsc(N2CCN(CC(=O)NCc3cccnc3)CC2)n1`: the cytotoxicity at 10 µM was -4.52%.

`Cc1ccccc1C(=O)NC[C@@H]1CCN(C(=O)c2cccn2C)C[C@H]1O`: the cytotoxicity at 10 µM is -45.3%.

Turning to `O=C(CN1CCc2sccc2C1)Nc1nccs1`, the cytotoxicity at 10 µM turned out to be 5.31%.

On to `O=C(c1ccnnc1)N1C[C@@H]2C[C@@H](c3nc(C4CC4)cs3)O[C@@H]2C1`, for which the cytotoxicity at 10 µM is -124%.

As to `OCCNc1cc(-c2nccnc2N2CCCC2)c2cc[nH]c2n1`, the cytotoxicity at 10 µM was -7.57%.

In the case of `CC(C)(C)c1cc(NC(=O)CN2CCc3cncnc3C2)on1`, the cytotoxicity at 10 µM was -8.78%.

As for `NC(=O)CC1CCN(C(=O)c2csc(-c3ccccc3F)n2)CC1`, the cytotoxicity at 10 µM was -1.29%.

For the molecule `CC(C)=CCN1CCN(Cc2nc3ccccc3[nH]2)[C@H]2CS(=O)(=O)C[C@H]21`, the cytotoxicity at 10 µM is -132%.

In the case of `COc1ccc(COCC(O)CNC(=O)c2ccncc2)cc1` (stereo unspecified), the cytotoxicity at 10 µM is -5.31%.

On to `c1ccc(CN2CCN(Cc3cnc(C4CCCCO4)nc3)CC2)cc1` (stereo unspecified), for which the cytotoxicity at 10 µM was -1.71%.

On to `CCOC1CCN(C(=O)NCc2ccc(CN3CCOCC3)cc2)CC1`, for which the cytotoxicity at 10 µM stood at 7.31%.

As for `O=C(CN(Cc1ccccc1)CC1CCOCC1)Nc1nccs1`, the cytotoxicity at 10 µM is -13.5%.

Turning to `Cc1noc(C)c1-c1cncc(C2CCCN2Cc2cc[nH]n2)n1` (stereo unspecified), the cytotoxicity at 10 µM was 13%.

For `CCn1nnc2c1C(COCC(=O)N(C)C)CN(Cc1ccco1)C2` (stereo unspecified), the cytotoxicity at 10 µM was -4.96%.

Regarding `COCCOc1ccccc1C(=O)Nc1c(C)cnn1CC1CC1`, the cytotoxicity at 10 µM was found to be 1.13%.

As for `CN(Cc1cn(-c2ccccc2)nn1)C1CCCN(c2cccnn2)C1` (stereo unspecified), the cytotoxicity at 10 µM is -20.5%.

As to `N#Cc1ccccc1CN1CCCC(c2nccn2CC2CC2)C1` (stereo unspecified), the cytotoxicity at 10 µM is 2.84%.

For `O=C(CCC(=O)N1CCc2ccccc2C1)c1cccs1`, the cytotoxicity at 10 µM was -61.8%.

`O=C(CCc1ccccn1)NCC(O)c1ccc(Cl)cc1Cl` (stereo unspecified): the cytotoxicity at 10 µM came to 8.54%.

As to `COCCC1(CO)CCCN(Cc2ccc(F)c(C)c2)C1` (stereo unspecified), the cytotoxicity at 10 µM was -1.31%.

For the molecule `CCCNC(=O)CCC(=O)Nc1ccc(-n2cncn2)c(F)c1`, the cytotoxicity at 10 µM was 1.94%.

As for `NC(=O)CNC(=O)c1ccc(CNCc2ccc(Cl)cc2Cl)cc1`, the cytotoxicity at 10 µM was -41.5%.

With `O=c1c2ccc(C(F)(F)F)cc2ncn1CCCN1CCCCC1CO` (stereo unspecified), the cytotoxicity at 10 µM is -5.98%.

With `COCCC1(CO)CCCN(C(=O)c2cc(Cl)ccc2F)C1` (stereo unspecified), the cytotoxicity at 10 µM was 4.36%.

With `CC(=O)c1cc(CN2C[C@@H](CN3CCC(O)CC3)[C@@H](CO)C2)n(C)c1`, the cytotoxicity at 10 µM was determined as 7.58%.

`CNc1nnc(CCn2nc(C)c(Br)c2C)s1`: the cytotoxicity at 10 µM is 2.83%.

As to `Cc1cc(C)n(CC2CN(Cc3nnsc3Cl)CCO2)n1` (stereo unspecified), the cytotoxicity at 10 µM was found to be 1.46%.

As for `CSCCC(NC(=O)c1ccc2ccccc2n1)C(=O)NC(C)C` (stereo unspecified), the cytotoxicity at 10 µM was determined as 9.3%.

Values taken from ChEMBL document CHEMBL4513216, “Probing the Open Global Health Chemical Diversity Library for Multistage-Active Starting Points for Next-Generation Antimalarials” (ACS Infect Dis, 2020).
